Measurements of several laboratories.
pIC50: −log10 of the molar value.

Compound	cell line	assay	system	setting	quantity	result
COc1ccc(C=NNC(=S)Nc2ccc(C#N)cc2)cc1	CRFK	cell growth or viability, MTS	–	–	CC50	> 100 µg/mL
CC(C)(C)NC(=O)N[C@H](C(=O)N1C[C@H]2[C@@H]([C@H]1C(=O)NC(CC1CCC1)C(=O)C(N)=O)C2(C)C)C(C)(C)C (stereo partly drawn)	MDCK	cell growth or viability, neutral red	–	48 h	CC50	> 100 µM
Nc1nc(O)c2ncn(COC(CO)CO)c2n1	CRFK	cell growth or viability, MTS	–	–	CC50	> 100 µM
CC[C@@]1(O)C(=O)OCc2c1cc1n(c2=O)Cc2cc3ccccc3nc2-1	MDCK	–	Caco-2	0.5 µM, 105 min, pH 7.4	Papp A→B	27 ×10⁻⁶ cm/s
CC(N)C12CC3CC(CC(C3)C1)C2 (stereo not drawn)	MDCK	cell growth or viability, MTT	–	72 h	CC50	62 µM
CC(C)[C@H](N)C(=O)N1CCC[C@H]1B(O)O	K562	cell growth or viability, ATP luminescence	–	60 µM, 5 days	viability	98%
O=C(CCCN1CCC(O)(c2ccc(Cl)cc2)CC1)c1ccc(Br)cc1	K562	cell growth or viability	–	–	pIC50	4.39
N#Cc1ccc(NC(=S)NN)cc1	CRFK	cell growth or viability, MTS	–	–	CC50	84.6 µg/mL
CCC(CC)O[C@@H]1C=C(C(=O)O)C[C@H](N)[C@H]1NC(C)=O	MDCK	cell growth or viability, MTT	–	72 h	CC50	> 200 µM
